Published values collected from several papers.
Each line is one published result; the experiments were not run side by side.
Target: Prostaglandin G/H synthase 2 (PTGS2, Homo sapiens, UniProt P35354)
Observed: enzyme activity
Action: inhibitor
One construct used (P35354 18-604): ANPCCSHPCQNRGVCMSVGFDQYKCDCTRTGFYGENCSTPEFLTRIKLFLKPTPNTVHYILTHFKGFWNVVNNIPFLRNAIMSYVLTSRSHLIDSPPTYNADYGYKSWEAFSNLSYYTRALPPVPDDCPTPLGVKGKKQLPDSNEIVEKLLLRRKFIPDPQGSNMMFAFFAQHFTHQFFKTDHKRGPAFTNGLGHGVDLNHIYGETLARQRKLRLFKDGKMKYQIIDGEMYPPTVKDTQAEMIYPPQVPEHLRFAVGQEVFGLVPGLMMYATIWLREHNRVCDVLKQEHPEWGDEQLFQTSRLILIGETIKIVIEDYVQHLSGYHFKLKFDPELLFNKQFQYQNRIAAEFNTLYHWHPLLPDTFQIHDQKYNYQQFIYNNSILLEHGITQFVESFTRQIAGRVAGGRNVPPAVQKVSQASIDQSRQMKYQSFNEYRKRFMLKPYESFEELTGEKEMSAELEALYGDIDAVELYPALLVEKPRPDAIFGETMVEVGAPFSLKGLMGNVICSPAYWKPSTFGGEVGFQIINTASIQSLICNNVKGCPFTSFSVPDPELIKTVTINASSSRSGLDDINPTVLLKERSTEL

O=Cc1cn(-c2nc(Cl)nc(N3CCOCC3)n2)c2ccccc12 — IC50: 10000 nM
Cc1cccn2c(Nc3ccc(F)cc3)c(-c3ccc(S(C)(=O)=O)cc3)nc12 — IC50: 70 nM
COC(=O)c1cc(O)c(O)c(O)c1 — IC50: 17900 nM
O=Cc1cn(-c2nc(N3CCCCC3)nc(N3CCOCC3)n2)c2ccccc12 — IC50: 700 nM
COc1cc([C@H]2OC[C@H]3[C@@H]2CO[C@@H]3c2cc(OC)c(O)c(OC)c2)cc(OC)c1O — IC50 (absorbance): 2490 nM
O=C1Nc2ccccc2/C1=C/c1cn(-c2nc(N3CCOCC3)nc(N3CCOCC3)n2)c2ccccc12 — IC50: 1000 nM
CC(C)Cc1ccc(-c2nn(-c3ccc(S(C)(=O)=O)cc3)cc2/C=N/N=c2\[nH]c(-c3ccc([N+](=O)[O-])cc3)cs2)cc1 — IC50: 817 nM
COC(=O)c1ccc(O)cc1 — IC50 (absorbance): 97900 nM
CS(=O)(=O)c1ccc(-n2cc(/C=N/N=c3\[nH]c(-c4ccc([N+](=O)[O-])cc4)cs3)c(-c3ccc([N+](=O)[O-])cc3)n2)cc1 — IC50: 15500 nM
Cc1cccn2c(Nc3ccccc3)c(-c3ccc(S(C)(=O)=O)cc3)nc12 — IC50: 80 nM
COc1ccc(-c2nn(-c3ccc(S(C)(=O)=O)cc3)cc2/C=N/N=c2\[nH]c(-c3ccc(Br)cc3)cs2)cc1 — IC50: 18600 nM
O=C(O)/C=C/c1ccc(O)cc1 — IC50: > 100000 nM
CC(C)Cc1ccc(-c2nn(-c3ccc(S(C)(=O)=O)cc3)cc2/C=N/N=c2\[nH]c(-c3ccc(Br)cc3)cs2)cc1 — IC50: 3010 nM
Cc1cccc2nc(-c3ccc(S(C)(=O)=O)cc3)c(Nc3ccccc3)n12 — IC50: 70 nM
NS(=O)(=O)c1ccc(-c2ncccc2-c2nc3ccccc3s2)cc1 — IC50 (absorbance): 690 nM
CCn1c(-c2nc3ccc(C(=O)N4CCCC(N)C4)cc3n2C)cc2ccccc21 (stereo not drawn) — IC50: > 100000 nM
O=Cc1cn(-c2nc(N3CCOCC3)nc(N3CCOCC3)n2)c2ccccc12 — IC50: 30 nM
CCOC(=O)c1cc(O)c(O)c(O)c1 — IC50: 13400 nM
C=C[C@@]1(C)C=C2CC[C@@H]3[C@](C)(CCC[C@@]3(C)C(=O)O)[C@H]2CC1 — IC50 (absorbance): 18500 nM
CC(=O)c1ccc(N=Nc2c(C(=O)O)cc(O)c(O)c2O)cc1 — IC50: 6110 nM
COc1ccc(Nc2c(-c3ccc(S(C)(=O)=O)cc3)nc3c(C)cccn23)cc1 — IC50: 80 nM
Cc1ccc(-c2nc3ccccc3s2)c(-c2ccc(S(N)(=O)=O)cc2)c1 — IC50 (absorbance): 250 nM
Cc1ccc(Nc2c(-c3ccc(S(C)(=O)=O)cc3)nc3c(C)cccn23)cc1 — IC50: 70 nM
CS(=O)(=O)c1ccc(-n2cc(/C=N/N=c3\[nH]c(-c4ccc(Br)cc4)cs3)c(-c3ccc(Br)cc3)n2)cc1 — IC50: 5820 nM
CC(=O)c1cccc(N=Nc2c(C(=O)O)cc(O)c(O)c2O)c1 — IC50: 5510 nM
CC1=NN(c2cccc(Cl)c2)C(=O)/C1=C\c1cn(-c2nc(N3CCCCC3)nc(N3CCOCC3)n2)c2ccccc12 — IC50: 50 nM
CS(=O)(=O)c1ccc(-c2ncc(Cl)cc2-c2nc3ccccc3s2)cc1 — IC50 (absorbance): 230 nM
Cc1ccn2c(Nc3ccc(Cl)cc3)c(-c3ccc(S(C)(=O)=O)cc3)nc2c1 — IC50: 80 nM
CC1=NN(c2cccc(Cl)c2)C(=O)/C1=C\c1cn(-c2nc(N3CCCCC3)nc(N3CCCCC3)n2)c2ccccc12 — IC50: 100 nM
COc1ccc(Nc2c(-c3ccc(S(C)(=O)=O)cc3)nc3cccc(C)n23)cc1 — IC50: 90 nM
O=Cc1cn(-c2nc(N3CCCC3)nc(N3CCOCC3)n2)c2ccccc12 — IC50: 2000 nM
Cc1cccc2nc(-c3ccc(S(C)(=O)=O)cc3)c(Nc3ccc(F)cc3)n12 — IC50: 80 nM
O=C1/C(=C\c2cn(-c3nc(N4CCOCC4)nc(N4CCOCC4)n3)c3ccccc23)c2ccccc2N1c1c(Cl)cccc1Cl — IC50: 400 nM
